The record followed here is ChEMBL document CHEMBL1134956, “Relating the structure, activity, and physical properties of ultrashort-acting benzodiazepine receptor agonists” (Bioorg Med Chem Lett, 2002).

In brackets after ≈: the same amount, converted by molar mass.

Broadly, the Ki is the dissociation constant of the complex between target and ligand, obtained from inhibition or displacement. In general, solubility refers to how much of the substance goes into solution per volume.

A short description of data set [1]: Binding affinity against rat benzodiazepine (BZD) receptor.
The subject of data set [2] is Rattus norvegicus. Briefly: Compound was tested for its total (rat) loss-of-righting reflex LORR recovery time at a dose of 25 mg/kg. In kind it is functional, organism-based. The arrangement: dose 25 mg/kg; unit not given here. A digest of the protocol:
(§1)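 Rat loss-of-righting-reflex test, after the method of ref 14. The compound is given as a bolus injection in 50% PEG/25% EtOH/25% saline. Initial and total recovery times are recorded in min.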

A short description of data set [3]: Selectivity by the ratio of binding affinity of acid to the binding affinity of its ester.
Data set [4] has as its system Rattus norvegicus. Briefly: Compound was tested for its initial (rat) loss-of-righting reflex LORR recovery time at a dose of 25 mg/kg. Format: functional, organism-based. Details: dose 25 mg/kg; unit not given here. A digest of the protocol:
as §1

The nature of data set [5]: Aqueous solubility at pH 3 was determined. Format: physicochemical. A digest of the protocol: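 Solubility of a saturated sample at pH 3, read by visual inspection or UV assay. The pH 3 value was cross-checked against solubility at other pH values and spectrophotometric pKa values.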
Data set [6] concerns Rattus norvegicus. Briefly: Compound was tested for its total (rat) loss-of-righting reflex LORR recovery time at a dose of 50 mg/kg. Format: functional, organism-based. The arrangement: dose 50 mg/kg. The method, boiled down:
as §1

In data set [7] the test system is Rattus norvegicus. Briefly: Compound was tested for its initial (rat) loss-of-righting reflex LORR recovery time at a dose of 50 mg/kg. Details: dose 50 mg/kg. In kind it is functional, organism-based. The method, boiled down:
as §1

Data set [8] deals with Rattus norvegicus. Briefly: Compound was tested for its initial (rat) loss-of-righting reflex LORR recovery time at a dose of 30 mg/kg. The arrangement: dose 30 mg/kg. In kind it is functional, organism-based. The method, boiled down:
as §1

For data set [9], the system named is Rattus norvegicus. Briefly: Compound was tested for its total (rat) loss-of-righting reflex LORR recovery time at a dose of 30 mg/kg. Format: functional, organism-based. The arrangement: dose 30 mg/kg.

In the case of `COC(=O)CC[C@@H]1N=C(c2ccccc2F)c2cc(Cl)ccc2N=C1NCCc1c[nH]cn1`, in [1], the affinity, expressed as Ki, was 208 nM.

Take `COC(=O)CC[C@@H]1N=C(c2ccccc2F)c2cc(Cl)ccc2-n2c(C)cnc21`: the Recovery time with Rattus norvegicus [2] came to 33; in the data set on Rattus norvegicus [4], 23. The Selectivity in data set [3] came to 74. In data set [1], the affinity corresponds to a Ki of 8 nM. In [5], this molecule came in with a solubility of less than 1000 µg/mL.

For `COC(=O)CC[C@@H]1N=C(c2ccccn2)c2cc(Cl)ccc2-n2cc(C)nc21`, the figures for the Recovery time with Rattus norvegicus [2] and in the data set on Rattus norvegicus [4] were 15 and 13, respectively. For the same molecule, the Selectivity in [3] came to 156. In [1], this molecule showed a Ki of 60 nM. This molecule registered a solubility in data set [5] of 2000 µg/mL (≈ 5.07 mM).

Consider `COC(=O)CC[C@@H]1N=C(c2ccccn2)c2cc(Cl)ccc2-n2c1nc(C)c2C`, for which the Selectivity in data set [3] came out at 40. In data set [1], this molecule yielded a Ki of 130 nM.

Turning to `COC(=O)CC[C@@H]1N=C(c2ccccn2)c2cc(Cl)ccc2NC1=O`, in [3], the Selectivity stood at 46. The molecule also gave a Ki in data set [1] of 139 nM. For the same molecule, the Recovery time in the data set on Rattus norvegicus [6] worked out at 16 mg/kg; with Rattus norvegicus [7] it was 9 mg/kg. Moreover, in [5], the solubility was 1000 µg/mL (≈ 2.79 mM).

For `CNC1=Nc2ccc(Cl)cc2C(c2ccccc2F)=N[C@H]1CCC(=O)OC`, the Recovery time is 22 in the data set on Rattus norvegicus [2] and 15 in the data set with Rattus norvegicus [4]. The Selectivity in data set [3] came to 156. In data set [1], this molecule had a Ki of 96 nM. In data set [5], the concentration in solution (solubility) was 13000 µg/mL (≈ 33.5 mM).

In the case of `COC(=O)CC[C@@H]1N=C(c2ccccc2F)c2cc(Cl)ccc2N=C1NCC(C)C`, the Ki in data set [1] came out at 1010 nM.

For `CCNC1=Nc2ccc(Cl)cc2C(c2ccccc2F)=N[C@H]1CCC(=O)OC`, in data set [1], the Ki turned out to be 146 nM.

For the molecule `COC(=O)CC[C@@H]1N=C(c2ccccn2)c2cc(Cl)ccc2-n2c(C)cnc21`, the Recovery time in the data set on Rattus norvegicus [2] worked out at 11; in the data set with Rattus norvegicus [4] it was 9. Besides, in [3], the Selectivity came to 147. The affinity in data set [1], expressed as Ki, was 98 nM. The molecule further came in with a solubility in [5] of 13000 µg/mL (≈ 32.9 mM).

As for `COC(=O)CC[C@@H]1N=C(c2ccccc2F)c2cc(Cl)ccc2-n2c1cnc2C`, the Recovery time with Rattus norvegicus [2] was 24; in the data set with Rattus norvegicus [4], 20. Moreover, the Selectivity in data set [3] turned out to be 226. The molecule further returned a Ki in data set [1] of 11 nM.

`COC(=O)CC[C@@H]1N=C(c2ccccc2F)c2cc(Cl)ccc2N=C1NCCc1ccncc1`: the Ki in data set [1] amounted to 792 nM.

As for `COC(=O)CC[C@@H]1N=C(c2ccccc2F)c2cc(Cl)ccc2-n2cc(C)nc21`, the figures for the Recovery time in the data set on Rattus norvegicus [2] and with Rattus norvegicus [4] were 21 and 6, respectively. Further, the Selectivity in [3] stood at 156. Moreover, in [1], the Ki came out at 7 nM.

For the molecule `COC(=O)CC[C@@H]1N=C(c2ccccn2)c2cc(Cl)ccc2-n2ccnc21`, the Recovery time in the data set on Rattus norvegicus [2] worked out at 10; in the data set on Rattus norvegicus [4], 7. Further, in data set [3], the Selectivity turned out to be 176. In data set [1], this molecule came in with a Ki of 79 nM.

As for `COC(=O)CC[C@H]1N=C(c2ccccc2F)c2cc(Cl)ccc2-n2c1cnc2C`, in [3], the Selectivity is 28. Also, in data set [1], the Ki is 3570 nM.

`COC(=O)CC[C@@H]1N=C(c2ccccc2F)c2cc(Cl)ccc2N=C1NCCO` displayed a Ki in [1] of 303 nM.

Regarding `COC(=O)CC[C@@H]1N=C(c2ccccc2F)c2cc(Cl)ccc2-n2ccnc21`, the Recovery time in the data set on Rattus norvegicus [2] was determined as 23; in the data set with Rattus norvegicus [4], 17. The Selectivity in data set [3] was 64. In addition, the affinity in data set [1] corresponds to a Ki of 7 nM.

The molecule `COC(=O)CC[C@@H]1N=C(c2ccccc2F)c2cc(Cl)ccc2N=C1NCc1ccccc1` had a Ki in [1] of 875 nM.

In the case of `COC(=O)CC[C@@H]1N=C(c2ccccc2F)c2cc(Cl)ccc2NC1=O`, the Recovery time in the data set on Rattus norvegicus [2] was 24; with Rattus norvegicus [4] it was 9. Moreover, the Selectivity in data set [3] amounted to 984. Further, in [1], the affinity, expressed as Ki, was 7 nM. For the same molecule, the solubility in data set [5] is less than 3000 µg/mL.

As for `COC(=O)CC[C@@H]1N=C(c2ccccc2F)c2cc(Cl)ccc2N=C1NCc1ccncc1`, the Ki in [1] came out at 1230 nM.

As to `CNC1=Nc2ccc(Cl)cc2C(c2ccccc2)=[N+]([O-])C1` [CHLORDIAZEPOXIDE], the affinity in data set [1], expressed as Ki, was 438 nM.

`Cc1ncc2n1-c1ccc(Cl)cc1C(c1ccccc1F)=NC2` [MIDAZOLAM]: the Recovery time is 23 mg/kg in the data set with Rattus norvegicus [8] and 121 mg/kg in the data set on Rattus norvegicus [9]. Besides, affinity in data set [1] was put at a Ki of 2 nM. Besides, in data set [5], the solubility is not below 8000 µg/mL.
